Screening results as filed in PubChem BioAssay.
Only some compounds are listed: those with a hit (about 3.3% of all), similar ones and a draw of the others.
sPLA2-III inh: Inhibits HGIII-sPLA2 liposome hydrolysis, primary screen; AID 743126; 370,000 compounds, 0.56% hits; inhibition, % at 12.2 µM; QFRET BODIPY PC-A2 liposome hydrolysis, fluorescence; Q9NZ20;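 active = inhibition above mean plus 3 SD of compounds lying within the high and low control bounds, cut at about 19% in these data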;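 also: 0% = median of test compound wells and 100% = no enzyme DMSO wells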
Arrestin-AP2 inh: human beta-arrestin and AP2 interaction inhibition. 340,000 compounds, 0.31% hits. inhibition, % at 10 µM. AID 504490. FITC-arrestin peptide / GST-AP2 beads, flow cytometry; AP2 beta2 appendage carries R879A mutation;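 active = inhibition above a set limit, near 3 SD of compounds lacking own fluorescence, cut at about 54% in these data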;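 also: plate controls were DMSO wells for no effect and 5 µM unlabelled arrestin peptide for full effect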
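System: GST-AP2 R879A glutathione beads | Also added: FITC-arrestin peptide, 50 nM | Times: 12 min plus 1 h, RT | Signal: Bead flow cytometry, FITC channel | Buffer or medium: PBS with 0.05% Tween 20 and 0.1% BSA | Read-out basis: Percent drop in bead-associated FITC signal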
PfM18AAP inh: blocks P. falciparum M18 aspartyl aminopeptidase; recombinant PfM18AAP, H-Glu-NHMec fluorogenic cleavage; inhibition, % at 7.35 µM; 290,000 compounds, 1.2% hits;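 active = inhibition above the campaign mean inhibition over all tested compounds plus 3 SD, cut at about 28% in these data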;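 also: 0% = plate median of test compound wells and 100% = 2 mM ZnCl2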
Lipid droplet: hepatic lipid droplet formation modulation. AML12 mouse hepatocytes, oleate lipid droplets, BODIPY imaging. inhibition, % at 6.5 µM. 240,000 compounds, 0.4% hits;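 active = lipid droplet intensity inhibited by at least 50%, with more than 500 cells counted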
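Assay system: AML12 hepatocytes (mouse) / Also added: 100 µM oleic acid challenge / Times: overnight treatment with compound plus oleate / Detection: high-content imaging of BODIPY-stained droplets and DAPI nuclei / Evaluation: % inhibition of lipid droplet signal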
CendR NRP1 mod: alters CendR peptide binding to human NRP-1 | 360,000 compounds, 0.85% hits | inhibition, % at 25 µM | AID 602438 | FAM-RPARPAR peptide binding to NRP-1, fluorescence polarization;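 active = inhibition or corrected inhibition above about 18%, plus a signal ratio from 0.5 to 1.5, limit read from the data, passing the limit was not always enough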
Target sequence (O14786 whole entry, looked up): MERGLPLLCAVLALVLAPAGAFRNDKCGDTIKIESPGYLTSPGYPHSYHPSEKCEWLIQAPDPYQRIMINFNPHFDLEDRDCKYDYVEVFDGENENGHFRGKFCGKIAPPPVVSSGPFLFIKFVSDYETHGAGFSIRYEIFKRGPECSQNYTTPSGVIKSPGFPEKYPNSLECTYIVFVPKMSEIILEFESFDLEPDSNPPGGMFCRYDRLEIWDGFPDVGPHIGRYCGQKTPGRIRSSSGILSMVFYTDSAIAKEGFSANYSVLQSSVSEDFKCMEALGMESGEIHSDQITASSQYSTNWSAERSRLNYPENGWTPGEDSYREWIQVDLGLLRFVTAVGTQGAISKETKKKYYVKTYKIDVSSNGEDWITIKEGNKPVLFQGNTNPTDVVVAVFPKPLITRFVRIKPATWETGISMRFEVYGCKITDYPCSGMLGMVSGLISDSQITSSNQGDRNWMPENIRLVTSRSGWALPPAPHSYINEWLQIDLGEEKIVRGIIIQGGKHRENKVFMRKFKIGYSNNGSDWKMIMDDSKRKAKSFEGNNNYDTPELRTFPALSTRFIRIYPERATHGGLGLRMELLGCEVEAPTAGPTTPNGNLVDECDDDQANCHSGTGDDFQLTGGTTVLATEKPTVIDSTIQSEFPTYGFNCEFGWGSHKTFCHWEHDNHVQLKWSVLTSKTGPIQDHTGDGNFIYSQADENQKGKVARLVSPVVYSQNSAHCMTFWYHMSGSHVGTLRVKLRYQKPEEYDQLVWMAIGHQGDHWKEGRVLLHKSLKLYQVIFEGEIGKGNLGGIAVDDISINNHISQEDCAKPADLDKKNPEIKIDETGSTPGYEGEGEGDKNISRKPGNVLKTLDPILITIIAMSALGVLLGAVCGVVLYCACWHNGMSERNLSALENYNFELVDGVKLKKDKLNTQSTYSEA
HTR2A ag: mouse HTR2A agonism via beta-arrestin recruitment | CHO-K1 mHTR2A beta-arrestin complementation, luminescence; percent of 30 µM serotonin response | activation, % at 7.6 µM | 360,000 compounds, 0.66% hits;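 active = activation above a run cutoff, the mean activation of all tested compounds plus 3 SD, cut at about 14% in these data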;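 also: 0% = plate median of compound wells and 100% = 30 µM serotonin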
* hit, by the source's call; nt = not tested or not shown.

SMILES | sPLA2-III inh | Arrestin-AP2 inh | PfM18AAP inh | Lipid droplet | CendR NRP1 mod | HTR2A ag
COC(=O)C1N[C@@H]([C@@H](NC(=O)COc2ccccc2)C(=O)NC2CC2)SC1(C)C (stereo partly drawn) | 2 | -7 | nt | nt | 31* | -3
CC(C)C[C@H](NC(=O)OC(C)(C)C)c1nnc(SCc2cccc(F)c2)o1 | -8 | 12 | -1 | -2 | 44* | 1
COc1cc(C(=O)NCc2nnc(SCC(=O)Nc3nc4ccccc4s3)o2)cc(OC)c1OC | -12 | 6 | 31* | 3 | -7 | 0
CC1CCN(CCCNC(=O)c2ccc(CS(=O)(=O)Cc3ccccc3F)o2)CC1 | 0 | 1 | -15 | -3 | -15 | 2
C/C(=N\NC(=O)CC#N)C1COc2ccccc2O1 (stereo not drawn) | -15 | -3 | 29* | 6 | 2 | 2
Cn1c(/C=N/Nc2nc3ccccc3[nH]2)nc2ccccc21 | 49* | 3 | 5 | -15 | -11 | -5
O=C(NC1CCCCN(Cc2cccc(C(F)(F)F)c2)C1=O)c1ccc(F)cc1 (stereo not drawn) | -2 | nt | nt | nt | nt | nt
CC1(C(=O)NCc2cccnc2)CCN1C(=O)Cc1cccs1 (stereo not drawn) | -2 | nt | nt | nt | -3 | 5
Nc1[nH]c(C(=O)c2ccc(Br)cc2)c(-c2ccccc2Cl)c1C(=O)NCCc1c[nH]c2ccccc12 | -27 | nt | nt | nt | nt | nt
O=C(NCC1CCN(C(=O)C(=O)c2cccs2)CC1)c1cccnc1 | 6 | nt | nt | nt | nt | nt
CCOC(=O)c1sc(NC(=O)Cc2ccc(C)cc2)nc1C | 0 | 19 | 2 | -1 | 0 | -5
CCN(CC)C(=O)Cn1cc(S(=O)(=O)Cc2cccc([N+](=O)[O-])c2)c2ccccc21 | -2 | -7 | 1 | -14 | 24* | -2
CCOC(=O)C1CCCN(C(=O)c2cc(-c3ccc(C)cc3)on2)C1 (stereo not drawn) | -6 | 21 | 6 | -13 | 0 | 1
COc1cccc(NC(=O)N(C)C[C@H]2OCc3ccccc3-c3c(n(C)c4ccccc34)C(=O)N([C@H](C)CO)C[C@H]2C)c1 | -22 | nt | nt | nt | nt | nt
CN(C)C(CNC(=O)CNC(=O)Cc1cccc2ccccc12)c1ccccc1 (stereo not drawn) | -3 | 20 | 4 | nt | -9 | 1
CN(CC(=O)Nc1ccc(F)cc1)C(=O)c1ccc(OCc2cn3ccccc3n2)cc1 | 4 | 13 | nt | nt | 27* | -1
CCOc1ccccc1OCC(=O)NN1Cc2ccccc2C1=N | 3 | 4 | 1 | 3 | 19* | 0
COc1ccc(/C=C/C(=O)NC(=S)Nc2cc3oc4ccccc4c3cc2OC)cc1 | 4 | 6 | -2 | 14 | 18 | 1
Clc1ccccc1N=Nc1ccccn1 | -63 | -3 | nt | nt | 41* | 3
O=C(CSc1n[nH]c(=O)[nH]c1=O)Nc1ccc(Br)cc1Br | 5 | -4 | nt | nt | 31* | -4
COc1cc(/C=N/N=C2\CC3CCC2(C)C3(C)C)ccc1O (stereo not drawn) | 2 | 2 | 3 | -10 | 23* | 7
COc1cc(CN2CCC(C(=O)N3CCC(C)CC3)CC2)cc(Br)c1O | -8 | 10 | 31* | nt | 16 | -8
O=C(Cc1cccs1)NNC(=S)NC(=O)c1ccc(F)c(F)c1 | -1 | 6 | 44* | -1 | 8 | 2
O=C(CC1(O)C(=O)Nc2ccccc21)c1ccccc1 (stereo not drawn) | -4 | 4 | 8 | -4 | -5 | 5
O=c1[nH]c2ccccc2c(O)c1-[n+]1ccccc1 | 4 | -3 | 1 | 13 | -14 | 5
SMILES | sPLA2-III inh | Arrestin-AP2 inh | PfM18AAP inh | Lipid droplet | CendR NRP1 mod | HTR2A ag
N#CCC[C@@H]1CC[C@]2(CCCN(Cc3ccccc3)C2)O1 | 0 | nt | nt | nt | nt | nt
C[C@@H](NC(=O)c1nc[nH]c1C(=O)NCc1ccccc1)c1ccccc1 | -5 | -3 | nt | nt | 26* | -4
Nc1c(C(=O)NCC2CCCO2)sc2nc3c(c(-c4ccco4)c12)CC/C3=C\c1ccco1 (stereo not drawn) | -5 | 56* | 24 | 31 | -128 | 4
c1ccc2sc(-c3csc4c3CCNC4)nc2c1 | -1 | nt | nt | nt | nt | nt
COc1ccc(C(=O)Nc2ccc(N3CCCC3)cc2)cc1Br | 15 | 8 | 12 | 16 | -12 | -2
COC(=O)[C@@H](Cc1ccccc1)NC(=O)[C@H]1O[C@@H](n2cnc3c(=O)[nH]c(N)nc32)[C@H](O)[C@@H]1O | -2 | nt | nt | nt | nt | nt
CCN1/C(=C/c2ccc3cc(C)ccc3[n+]2CC)Sc2ccccc21 | 7 | 4 | 49* | -155 | -284 | -8
Cc1ccc(NC(=O)COc2ncnc3c(Cl)cc(Cl)cc23)cc1[N+](=O)[O-] | -1 | -1 | -2 | -10 | 25* | 2
C[C@@H](c1ccccc1)N1C[C@@H](COCc2ccccc2)Oc2cc(N3CC[C@@H](N(C)C)C3)ccc2S1(=O)=O | -17 | nt | nt | nt | 25* | -11
COc1ccc(C(C(=O)NC2CCCC2)N(C(=O)c2snc(C(N)=O)c2N)c2ccccc2OC)cc1OC (stereo not drawn) | 4 | 6 | 4 | -2 | 32* | 3
C[C@@H]1OC(C2CCCCC2)N(C)[C@H]2C[C@H]3c4[nH]c5c(-c6ccccc6)cccc5c4CCN3C(=O)[C@@H]12 (stereo partly drawn) | 2 | nt | nt | nt | nt | nt
CSc1ccc(CN2CCC2(C)C(=O)NC2CCN(Cc3ccccc3)CC2)cc1 (stereo not drawn) | 0 | nt | nt | nt | -3 | -9
O=C(c1ccc(S(=O)(=O)NCc2ccco2)cc1)N1CCN(Cc2ccc3c(c2)OCO3)CC1 | -16 | 13 | 4 | 15 | -1 | 11
COCC(=O)Nc1cccc(C(F)(F)F)c1 | 1 | 14 | 7 | -10 | -6 | -1
C[C@@H]1COC(=O)[C@@H](CC(=O)OC(C)(C)C)C/C=C\C[C@H](CC(=O)N(CCO)Cc2ccccc2)C(=O)N1 | 2 | nt | nt | nt | 3 | -1
CCN(C(=O)CSc1nc2cc(S(=O)(=O)N(CC)CC)ccc2o1)C1CCS(=O)(=O)C1 (stereo not drawn) | 2 | -14 | 28* | -13 | -3 | 0
